Measurements reported in the M2OR odorant receptor database.
Residue numbers refer to the chain shown, from its start.

Legend:
Conditions in all cases: stereoisomer not certain
[1] = test system: O52E8
Method in brief: (§1)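 Each entry records the cell line, G-protein, co-transfected protein and tags used. Methods varied with the source, often transient luciferase assays in mammalian cell lines. A receptor–molecule pair is called responsive (active) if the original authors judged its signal statistically different from baseline and non-responsive (inactive) otherwise.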

[2] = test system: T1, O52H1
T1 sequence (whole entry): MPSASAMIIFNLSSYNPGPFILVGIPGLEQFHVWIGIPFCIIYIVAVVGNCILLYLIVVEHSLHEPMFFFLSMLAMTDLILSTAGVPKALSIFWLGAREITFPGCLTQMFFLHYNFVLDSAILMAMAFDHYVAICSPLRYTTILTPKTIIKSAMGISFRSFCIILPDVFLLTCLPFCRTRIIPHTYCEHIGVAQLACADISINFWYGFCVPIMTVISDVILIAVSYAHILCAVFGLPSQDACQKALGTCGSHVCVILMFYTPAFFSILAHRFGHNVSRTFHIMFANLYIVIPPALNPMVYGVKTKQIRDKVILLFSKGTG
Method in brief: as §1

[3] = test system: T2, O52A1
T2 sequence (whole entry): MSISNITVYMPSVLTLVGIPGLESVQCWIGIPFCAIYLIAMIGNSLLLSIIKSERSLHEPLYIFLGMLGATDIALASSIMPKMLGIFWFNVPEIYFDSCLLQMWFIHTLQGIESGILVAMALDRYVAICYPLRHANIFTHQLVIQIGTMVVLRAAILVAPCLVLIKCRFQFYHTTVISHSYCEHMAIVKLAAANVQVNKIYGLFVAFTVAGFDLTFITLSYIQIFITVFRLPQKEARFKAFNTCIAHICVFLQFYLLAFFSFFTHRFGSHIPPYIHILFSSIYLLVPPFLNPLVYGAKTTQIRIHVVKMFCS
Method in brief: as §1

[4] = test system: T3, O52B6 V288I
T3 sequence (whole entry): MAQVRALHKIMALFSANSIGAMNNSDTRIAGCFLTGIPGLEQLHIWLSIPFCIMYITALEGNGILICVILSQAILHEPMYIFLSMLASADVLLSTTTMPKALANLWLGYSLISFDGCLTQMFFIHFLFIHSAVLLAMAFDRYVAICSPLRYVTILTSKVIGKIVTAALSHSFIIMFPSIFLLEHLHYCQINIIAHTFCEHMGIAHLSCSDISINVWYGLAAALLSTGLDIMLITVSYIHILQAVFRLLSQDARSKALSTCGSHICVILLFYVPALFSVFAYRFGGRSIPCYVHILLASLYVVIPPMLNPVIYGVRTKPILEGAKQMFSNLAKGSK
Method in brief: as §1

[5] = test system: O52E2 R264C
Method in brief: as §1

[6] = test system: O52E4
Method in brief: as §1

[7] = test system: O52E5
Method in brief: as §1

[8] = test system: T4, O52H1 A89T H130R C242R
T4 sequence (whole entry): T1 sequence (whole entry) with A89T, H130R, C242R
Method in brief: as §1

[9] = test system: T5, O52H1 H130R C242R
T5 sequence (whole entry): T1 sequence (whole entry) with H130R, C242R
Method in brief: as §1

[10] = test system: T6, O52I2 I74L
T6 sequence (whole entry): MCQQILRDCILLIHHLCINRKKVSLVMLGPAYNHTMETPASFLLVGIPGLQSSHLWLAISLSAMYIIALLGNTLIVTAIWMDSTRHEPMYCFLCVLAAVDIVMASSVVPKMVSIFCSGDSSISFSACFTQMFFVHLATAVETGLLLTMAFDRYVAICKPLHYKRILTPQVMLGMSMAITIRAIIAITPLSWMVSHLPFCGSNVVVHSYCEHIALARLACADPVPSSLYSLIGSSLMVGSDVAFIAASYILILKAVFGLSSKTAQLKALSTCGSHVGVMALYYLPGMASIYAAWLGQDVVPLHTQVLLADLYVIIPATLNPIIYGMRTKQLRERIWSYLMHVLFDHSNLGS
Method in brief: as §1

[11] = test system: O52J3 T77A V128I Q141L
Method in brief: as §1

[12] = test system: T7, O52K1 A119T A149T
T7 sequence (whole entry): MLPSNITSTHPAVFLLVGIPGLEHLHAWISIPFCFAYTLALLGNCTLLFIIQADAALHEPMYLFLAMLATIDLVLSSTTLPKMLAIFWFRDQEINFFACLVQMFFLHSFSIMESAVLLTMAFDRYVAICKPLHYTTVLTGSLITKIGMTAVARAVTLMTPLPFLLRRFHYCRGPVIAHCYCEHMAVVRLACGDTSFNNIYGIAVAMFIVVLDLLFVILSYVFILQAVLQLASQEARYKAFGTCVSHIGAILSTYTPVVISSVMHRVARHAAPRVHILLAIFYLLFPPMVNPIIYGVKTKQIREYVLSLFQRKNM
Method in brief: as §1

[13] = test system: T8, O52K1 Q52R
T8 sequence (whole entry): T7 sequence (whole entry) with Q52R, T119A, T149A
Method in brief: as §1

[14] = test system: T9, O52L1
T9 sequence (whole entry): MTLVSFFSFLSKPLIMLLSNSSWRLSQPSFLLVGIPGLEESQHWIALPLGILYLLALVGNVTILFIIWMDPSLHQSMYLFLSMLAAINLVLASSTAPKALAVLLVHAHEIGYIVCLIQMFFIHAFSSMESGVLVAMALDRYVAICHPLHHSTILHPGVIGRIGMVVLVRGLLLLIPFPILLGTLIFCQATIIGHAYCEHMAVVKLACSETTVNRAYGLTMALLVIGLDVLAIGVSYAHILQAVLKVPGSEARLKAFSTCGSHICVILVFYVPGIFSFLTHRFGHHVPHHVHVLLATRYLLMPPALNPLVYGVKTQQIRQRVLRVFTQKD
Method in brief: as §1

[15] = test system: T10, O52M1 S305R
T10 sequence (whole entry): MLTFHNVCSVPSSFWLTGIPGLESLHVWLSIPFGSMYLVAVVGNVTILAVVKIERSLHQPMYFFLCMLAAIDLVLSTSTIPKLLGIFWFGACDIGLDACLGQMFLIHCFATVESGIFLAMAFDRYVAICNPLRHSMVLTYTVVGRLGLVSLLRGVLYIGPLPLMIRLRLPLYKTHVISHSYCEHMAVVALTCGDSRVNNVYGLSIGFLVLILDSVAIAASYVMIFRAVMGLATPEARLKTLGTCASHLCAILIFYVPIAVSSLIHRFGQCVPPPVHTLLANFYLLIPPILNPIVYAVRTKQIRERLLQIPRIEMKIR
Method in brief: as §1

[16] = test system: T11, O52N1 R167C F247I
T11 sequence (whole entry): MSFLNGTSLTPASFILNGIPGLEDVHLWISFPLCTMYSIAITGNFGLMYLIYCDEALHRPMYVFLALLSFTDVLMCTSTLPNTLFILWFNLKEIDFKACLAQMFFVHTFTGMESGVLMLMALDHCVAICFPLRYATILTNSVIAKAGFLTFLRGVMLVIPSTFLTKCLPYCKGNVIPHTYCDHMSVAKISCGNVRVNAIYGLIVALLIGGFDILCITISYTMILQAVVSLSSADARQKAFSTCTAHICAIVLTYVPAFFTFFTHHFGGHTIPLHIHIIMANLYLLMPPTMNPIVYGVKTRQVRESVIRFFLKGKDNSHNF
Method in brief: as §1

[17] = test system: T12, O52N2 S249A H264R
T12 sequence (whole entry): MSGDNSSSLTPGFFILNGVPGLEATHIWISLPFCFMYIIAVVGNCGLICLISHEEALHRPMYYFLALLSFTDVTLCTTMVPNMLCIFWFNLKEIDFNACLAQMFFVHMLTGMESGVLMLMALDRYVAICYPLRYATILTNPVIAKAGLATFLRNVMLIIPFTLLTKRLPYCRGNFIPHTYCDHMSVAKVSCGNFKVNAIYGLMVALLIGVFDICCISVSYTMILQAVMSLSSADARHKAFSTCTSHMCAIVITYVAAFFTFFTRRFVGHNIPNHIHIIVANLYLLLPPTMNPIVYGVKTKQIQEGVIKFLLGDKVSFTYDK
Method in brief: as §1

[18] = test system: T13, O52W1 H239R L254Q
T13 sequence (whole entry): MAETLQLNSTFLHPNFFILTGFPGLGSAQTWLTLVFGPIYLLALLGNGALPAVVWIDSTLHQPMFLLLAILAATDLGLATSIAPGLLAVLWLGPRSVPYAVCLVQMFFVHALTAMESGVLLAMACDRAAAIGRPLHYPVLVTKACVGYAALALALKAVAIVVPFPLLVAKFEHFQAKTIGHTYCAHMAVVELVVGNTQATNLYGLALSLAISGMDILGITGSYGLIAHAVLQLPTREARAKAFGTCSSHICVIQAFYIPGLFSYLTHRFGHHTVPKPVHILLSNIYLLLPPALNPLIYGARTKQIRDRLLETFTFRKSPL
Method in brief: as §1

[19] = test system: T14, O56A3
T14 sequence (whole entry): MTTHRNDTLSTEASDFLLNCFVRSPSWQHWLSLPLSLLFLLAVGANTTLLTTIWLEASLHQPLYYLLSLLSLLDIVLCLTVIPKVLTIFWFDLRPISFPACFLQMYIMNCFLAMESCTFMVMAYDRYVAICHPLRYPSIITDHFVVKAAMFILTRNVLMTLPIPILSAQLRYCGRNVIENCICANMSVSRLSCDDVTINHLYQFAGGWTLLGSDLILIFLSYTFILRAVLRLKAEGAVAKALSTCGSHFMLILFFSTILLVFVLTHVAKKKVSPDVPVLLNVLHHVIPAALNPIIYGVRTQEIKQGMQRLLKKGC
Method in brief: as §1

[20] = test system: T15, O56A4 I247A
T15 sequence (whole entry): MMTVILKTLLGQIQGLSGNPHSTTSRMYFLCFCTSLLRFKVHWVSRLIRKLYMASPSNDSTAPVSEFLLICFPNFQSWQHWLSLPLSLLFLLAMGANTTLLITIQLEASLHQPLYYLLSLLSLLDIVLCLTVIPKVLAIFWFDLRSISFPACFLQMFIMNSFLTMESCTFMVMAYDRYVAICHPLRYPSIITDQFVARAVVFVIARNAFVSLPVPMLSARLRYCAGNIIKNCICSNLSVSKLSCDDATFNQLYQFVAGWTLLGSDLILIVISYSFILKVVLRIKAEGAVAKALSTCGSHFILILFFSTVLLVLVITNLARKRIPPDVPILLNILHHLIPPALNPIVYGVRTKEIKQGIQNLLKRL
Method in brief: as §1

Measured: odorant receptor agonist call

Sequence of O52E4 (as listed by the source): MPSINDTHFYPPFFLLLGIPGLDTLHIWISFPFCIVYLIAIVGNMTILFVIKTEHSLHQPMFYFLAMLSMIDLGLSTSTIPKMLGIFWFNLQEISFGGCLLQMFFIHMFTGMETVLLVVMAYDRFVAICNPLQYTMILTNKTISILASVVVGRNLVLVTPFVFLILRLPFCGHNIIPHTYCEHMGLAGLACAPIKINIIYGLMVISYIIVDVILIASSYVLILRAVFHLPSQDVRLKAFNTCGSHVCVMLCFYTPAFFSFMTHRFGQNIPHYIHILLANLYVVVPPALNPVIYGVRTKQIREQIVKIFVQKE
Sequence of O52E8 (as listed by the source): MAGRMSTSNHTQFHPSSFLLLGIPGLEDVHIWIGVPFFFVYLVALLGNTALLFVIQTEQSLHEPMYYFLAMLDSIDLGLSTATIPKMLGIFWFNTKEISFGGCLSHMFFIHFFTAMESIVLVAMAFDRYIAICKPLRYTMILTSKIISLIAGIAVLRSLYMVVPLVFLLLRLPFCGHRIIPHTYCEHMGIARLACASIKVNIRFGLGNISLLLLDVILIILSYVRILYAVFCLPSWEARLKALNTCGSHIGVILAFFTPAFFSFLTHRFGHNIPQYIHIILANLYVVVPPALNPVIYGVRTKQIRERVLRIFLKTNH
Sequence of O52E2 R264C (as listed by the source, stated change not applied): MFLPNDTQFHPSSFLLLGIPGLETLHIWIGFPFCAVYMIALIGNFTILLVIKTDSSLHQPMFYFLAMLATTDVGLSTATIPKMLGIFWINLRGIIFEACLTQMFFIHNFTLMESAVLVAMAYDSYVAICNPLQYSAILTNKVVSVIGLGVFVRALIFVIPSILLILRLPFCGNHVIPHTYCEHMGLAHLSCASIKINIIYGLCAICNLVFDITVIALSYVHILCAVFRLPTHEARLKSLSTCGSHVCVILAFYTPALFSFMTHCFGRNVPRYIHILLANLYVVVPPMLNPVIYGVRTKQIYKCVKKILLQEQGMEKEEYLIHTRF
Sequence of O52E5 (as listed by the source): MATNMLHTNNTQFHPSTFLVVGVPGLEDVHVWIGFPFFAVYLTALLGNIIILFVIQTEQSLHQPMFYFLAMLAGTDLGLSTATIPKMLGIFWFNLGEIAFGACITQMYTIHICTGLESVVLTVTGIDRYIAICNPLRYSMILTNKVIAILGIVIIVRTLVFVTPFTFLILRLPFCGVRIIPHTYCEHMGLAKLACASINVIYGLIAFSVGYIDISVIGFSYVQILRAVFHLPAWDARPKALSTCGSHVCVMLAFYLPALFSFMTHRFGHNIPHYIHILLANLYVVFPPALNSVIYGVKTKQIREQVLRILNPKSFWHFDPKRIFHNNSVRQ

CCCCCC(S)C(C)CO (centres undefined)
inactive: [1] | [2]

CC(=O)c1c(C)c([N+](=O)[O-])c(C(C)(C)C)c([N+](=O)[O-])c1C
inactive: [1] | [2]

CC1=C(O)C(=O)C(C)O1 (centres undefined)
inactive: all assays above

CCCC(S)CCOC(C)=O (centres undefined)
inactive: all assays above

CC(CO)CS (centres undefined)
inactive: [1] | [2]

CCC1OC(=O)C(O)=C1C (centres undefined)
inactive: all assays above

CC1CCCCCCCCCCCCC(=O)C1 (centres undefined)
inactive: [1] | [2]

CC1=C(O)C(=O)OC1C (centres undefined)
inactive: all assays above

CCCCCC(=O)C(C)C(C)=O (centres undefined)
inactive: [1] | [2]

CCC(S)C(C)CO (centres undefined)
inactive: [1] | [2]

Cc1cnc(C)c(C)n1
inactive: all assays above

CCCCCCC=CCCC=O
not listed: [7] | [14]
inactive: all other assays above

CCCCCC1CCCC(=O)O1 (centres undefined)
inactive: [1] | [2]

CCC1OC(C)=C(O)C1=O (centres undefined)
inactive: all assays above

CCCCC(S)C(C)CO (centres undefined)
inactive: [1] | [2]

CC1=NC(C)C(C)S1 (centres undefined)
inactive: all assays above
